Results: ChEMBL document CHEMBL3124808, “C-peptide inhibitors of Ebola virus glycoprotein-mediated cell entry: effects of conjugation to cholesterol and side chain-side chain crosslinking” (Bioorg Med Chem Lett, 2013)
Calls of active or inactive are those of the source. The rule behind the calls is not given here. Where a SMILES comes first, the peptide text is derived from it. The star is where a group is joined. X1 = CC(C)CCC[C@@H](C)[C@H]1CC[C@H]2[C@@H]3CC=C4C[C@@H](OC(=O)C*)CC[C@]4(C)[C@H]3CC[C@]12C

Legend:
Format in all cases: cell-based
[1] = molecular target: T1, Envelope glycoprotein (Zaire ebolavirus (strain Mayinga-76) (ZEBOV) (Zaire Ebola virus)) (UniProt Q05320); test: Inhibition of Vesicular stomatitis virus particle bearing EBOV glycoprotein-mediated viral entry in African green monkey Vero cells at 20 uM incubated for 1 hr prior to viral addition measured after 1 hr by fluorescence microscopy relative to control
T1 sequence (whole entry): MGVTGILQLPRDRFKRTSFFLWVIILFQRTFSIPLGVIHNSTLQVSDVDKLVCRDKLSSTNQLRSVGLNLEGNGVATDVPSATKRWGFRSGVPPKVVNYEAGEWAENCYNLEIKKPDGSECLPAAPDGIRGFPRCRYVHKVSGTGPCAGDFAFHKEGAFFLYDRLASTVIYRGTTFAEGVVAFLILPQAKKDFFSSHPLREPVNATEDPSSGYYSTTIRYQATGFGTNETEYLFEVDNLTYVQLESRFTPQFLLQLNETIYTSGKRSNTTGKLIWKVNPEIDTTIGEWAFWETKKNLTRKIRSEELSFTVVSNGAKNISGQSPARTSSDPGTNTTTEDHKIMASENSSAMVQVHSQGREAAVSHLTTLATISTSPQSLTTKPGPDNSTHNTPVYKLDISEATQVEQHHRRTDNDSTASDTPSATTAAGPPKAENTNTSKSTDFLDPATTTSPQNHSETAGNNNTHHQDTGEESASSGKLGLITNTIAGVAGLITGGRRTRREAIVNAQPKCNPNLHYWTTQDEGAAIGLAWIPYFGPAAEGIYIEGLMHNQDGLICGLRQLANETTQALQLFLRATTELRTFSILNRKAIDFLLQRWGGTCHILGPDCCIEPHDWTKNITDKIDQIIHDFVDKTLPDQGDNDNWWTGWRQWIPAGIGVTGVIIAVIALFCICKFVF
Procedure, shortened: (§1)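 Vero host cells were infected with VSV particles bearing the EBOV glycoprotein in place of G, with a matrix protein–eGFP fusion. Primary infection events were quantified by fluorescence confocal microscopy, and inhibition was expressed as fold or percent reduction in infection versus control.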

Vero [2] = test: Cytotoxicity against African green monkey Vero cells at 40 uM by Cyto Tox Glo assay; settings: chlorocebus sabaeus
Procedure, shortened: (§2)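 Vero cells exposed to peptide were scored for tolerance by visual inspection and by a commercial cell viability assay.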

Vero [3] = test: Inhibition of Vesicular stomatitis virus envelope glycoprotein G-mediated viral entry in African green monkey Vero cells at >10 uM incubated for 1 hr prior to viral addition measured after 1 hr by fluorescence microscopy relative to control
Vero [4] = test: Inhibition of Vesicular stomatitis virus envelope glycoprotein G-mediated viral entry in African green monkey Vero cells at 10 uM incubated for 1 hr prior to viral addition measured after 1 hr by fluorescence microscopy relative to control
[5] = molecular target: T1, Envelope glycoprotein (Zaire ebolavirus (strain Mayinga-76) (ZEBOV) (Zaire Ebola virus)); test: Inhibition of Vesicular stomatitis virus particle bearing EBOV glycoprotein-mediated viral entry in African green monkey Vero cells at 40 uM incubated for 1 hr prior to viral addition measured after 1 hr by fluorescence microscopy relative to control; procedure, shortened: as §1
Vero [6] = test: Inhibition of Vesicular stomatitis virus envelope glycoprotein G-mediated viral entry in African green monkey Vero cells incubated for 1 hr prior to viral addition measured after 1 hr by fluorescence microscopy relative to control
[7] = molecular target: T1, Envelope glycoprotein (Zaire ebolavirus (strain Mayinga-76) (ZEBOV) (Zaire Ebola virus)); test: Inhibition of Vesicular stomatitis virus particle bearing EBOV glycoprotein-mediated viral entry in African green monkey Vero cells incubated for 1 hr prior to viral addition measured after 1 hr by fluorescence microscopy relative to control; procedure, shortened: as §1
Vero [8] = test: Cytotoxicity against African green monkey Vero cells at >15 uM by Cyto Tox Glo assay; settings: chlorocebus sabaeus
[9] = molecular target: T1, Envelope glycoprotein (Zaire ebolavirus (strain Mayinga-76) (ZEBOV) (Zaire Ebola virus)); test: Inhibition of Vesicular stomatitis virus particle bearing EBOV glycoprotein-mediated viral entry in African green monkey Vero cells at >20 uM incubated for 1 hr prior to viral addition measured after 1 hr by fluorescence microscopy relative to control; procedure, shortened: as §1
Vero [10] = test: Inhibition of Vesicular stomatitis virus envelope glycoprotein G-mediated viral entry in African green monkey Vero cells at 40 uM incubated for 1 hr prior to viral addition measured after 1 hr by fluorescence microscopy relative to control
[11] = molecular target: T1, Envelope glycoprotein (Zaire ebolavirus (strain Mayinga-76) (ZEBOV) (Zaire Ebola virus)); test: Inhibition of Vesicular stomatitis virus particle bearing EBOV glycoprotein-mediated viral entry in African green monkey Vero cells at 75 uM incubated for 1 hr prior to viral addition measured after 1 hr by fluorescence microscopy relative to control
Vero [12] = test: Cytotoxicity against African green monkey Vero cells at 30 to 40 uM by Cyto Tox Glo assay; settings: chlorocebus sabaeus; procedure, shortened: as §2

SMILES: CC[C@H](C)[C@H](NC(=O)CNC(=O)[C@H](CO)NC(=O)CNC(=O)[C@H](CCCCN)NC(=O)[C@H](CCCCN)NC(=O)[C@H](CCCCN)NC(=O)[C@H](CCCCN)NC(=O)[C@@H](N)CSCC(=O)O[C@H]1CC[C@@]2(C)C(=CC[C@H]3[C@@H]4CC[C@H]([C@H](C)CCCC(C)C)[C@@]4(C)CC[C@@H]32)C1)C(=O)N[C@@H](CCC(=O)O)C(=O)N1CCC[C@H]1C(=O)N[C@@H](Cc1cnc[nH]1)C(=O)N[C@@H](CC(=O)O)C(=O)N[C@@H](Cc1c[nH]c2ccccc12)C(=O)N[C@H](C(=O)N[C@@H](CCCCN)C(=O)N[C@@H](CC(N)=O)C(=O)N[C@H](C(=O)N[C@H](C(=O)N[C@@H](CC(=O)O)C(=O)N[C@@H](CCCCN)C(=O)N[C@H](C(=O)N[C@@H](CC(=O)O)C(=O)N[C@@H](CCC(N)=O)C(=O)N[C@H](C(=O)N[C@H](C(=O)N[C@@H](Cc1cnc[nH]1)C(=O)N[C@@H](CC(=O)O)C(=O)N[C@@H](Cc1ccccc1)C(=O)N[C@H](C(=O)N[C@@H](CC(=O)O)C(=O)N[C@@H](CCCCN)C(=O)O)C(C)C)[C@@H](C)CC)[C@@H](C)CC)[C@@H](C)CC)[C@@H](C)O)[C@@H](C)CC)[C@@H](C)O
- inhibition [1]: Active
- Activity (Vero [2]): 20%
- inhibition (Vero [3]): > 99%
- inhibition (Vero [4]): 90%
- Ratio [5]: 1000

SMILES: CC[C@H](C)[C@H](NC(=O)CNC(=O)[C@H](CO)NC(=O)CNC(=O)[C@H](CCCNC(=N)N)NC(=O)[C@H](CCCNC(=N)N)NC(=O)[C@H](CCCNC(=N)N)NC(=O)[C@H](CCC(N)=O)NC(=O)[C@H](CCCNC(=N)N)NC(=O)[C@H](CCCNC(=N)N)NC(=O)[C@H](CCCCN)NC(=O)[C@H](CCCCN)NC(=O)[C@H](CCCNC(=N)N)NC(=O)CNC(=O)[C@H](Cc1ccc(O)cc1)NC(C)=O)C(=O)N[C@@H](CCC(=O)O)C(=O)N1CCC[C@H]1C(=O)N[C@@H](Cc1cnc[nH]1)C(=O)N[C@@H](CC(=O)O)C(=O)N[C@@H](Cc1c[nH]c2ccccc12)C(=O)N[C@H](C(=O)N[C@@H](CCCCN)C(=O)N[C@@H](CC(N)=O)C(=O)N[C@H](C(=O)N[C@H](C(=O)N[C@H]1CSCC(=O)NCCC[C@H](C(=O)N[C@@H](CCC(N)=O)C(=O)N[C@H](C(=O)N[C@H](C(=O)N[C@@H](Cc2cnc[nH]2)C(=O)N[C@@H](CC(=O)O)C(=O)N[C@@H](Cc2ccccc2)C(=O)N[C@H](C(=O)N[C@@H](CC(=O)O)C(=O)N[C@@H](CCCCN)C(=O)O)C(C)C)[C@@H](C)CC)[C@@H](C)CC)NC(=O)[C@H]([C@@H](C)CC)NC(=O)[C@H](CCCCN)NC1=O)[C@@H](C)O)[C@@H](C)CC)[C@@H](C)O
- inhibition (Vero [6]): Active
- inhibition [7]: Active
- Activity (Vero [8]): Toxic

SMILES: CC(C)CCC[C@@H](C)[C@H]1CC[C@H]2[C@@H]3CC=C4C[C@@H](OC(=O)CSC[C@H](NC(=O)CNC(=O)[C@H](CO)NC(=O)CNC(=O)[C@H](CCCCN)NC(=O)[C@H](CCCCN)NC(=O)[C@H](CCCCN)NC(=O)[C@@H](N)CCCCN)C(=O)O)CC[C@]4(C)[C@H]3CC[C@]12C (H-KKKKGSGC(X1)-OH)
- inhibition [9]: > 90%
- inhibition [1]: Active

SMILES: CC[C@H](C)[C@H](NC(=O)CNC(=O)[C@H](CO)NC(=O)CNC(=O)[C@H](CCCNC(=N)N)NC(=O)[C@H](CCCNC(=N)N)NC(=O)[C@H](CCCNC(=N)N)NC(=O)[C@H](CCC(N)=O)NC(=O)[C@H](CCCNC(=N)N)NC(=O)[C@H](CCCNC(=N)N)NC(=O)[C@H](CCCCN)NC(=O)[C@H](CCCCN)NC(=O)[C@H](CCCNC(=N)N)NC(=O)CNC(=O)[C@H](Cc1ccc(O)cc1)NC(C)=O)C(=O)N[C@@H](CCC(=O)O)C(=O)N1CCC[C@H]1C(=O)N[C@@H](Cc1cnc[nH]1)C(=O)N[C@@H](CC(=O)O)C(=O)N[C@@H](Cc1c[nH]c2ccccc12)C(=O)N[C@H](C(=O)N[C@@H](CCCCN)C(=O)N[C@H]1CSCC(=O)NCCC[C@@H](C(=O)N[C@@H](CCCCN)C(=O)N[C@H](C(=O)N[C@@H](CC(=O)O)C(=O)N[C@@H](CCC(N)=O)C(=O)N[C@H](C(=O)N[C@H](C(=O)N[C@@H](Cc2cnc[nH]2)C(=O)N[C@@H](CC(=O)O)C(=O)N[C@@H](Cc2ccccc2)C(=O)N[C@H](C(=O)N[C@@H](CC(=O)O)C(=O)N[C@@H](CCCCN)C(=O)O)C(C)C)[C@@H](C)CC)[C@@H](C)CC)[C@@H](C)CC)NC(=O)[C@H]([C@@H](C)O)NC(=O)[C@H]([C@@H](C)CC)NC1=O)[C@@H](C)O
- inhibition (Vero [10]): 80%
- Activity (Vero [2]): Non-toxic
- inhibition [5]: 99%

SMILES: CC(C)CCC[C@@H](C)[C@H]1CC[C@H]2[C@@H]3CC=C4C[C@@H](O)CC[C@]4(C)[C@H]3CC[C@]12C
- inhibition [7]: Active

SMILES: CC[C@H](C)[C@H](NC(=O)CNC(=O)[C@H](CO)NC(=O)CNC(=O)[C@H](CCCNC(=N)N)NC(=O)[C@H](CCCNC(=N)N)NC(=O)[C@H](CCCNC(=N)N)NC(=O)[C@H](CCC(N)=O)NC(=O)[C@H](CCCNC(=N)N)NC(=O)[C@H](CCCNC(=N)N)NC(=O)[C@H](CCCCN)NC(=O)[C@H](CCCCN)NC(=O)[C@H](CCCNC(=N)N)NC(=O)CNC(=O)[C@@H](N)Cc1ccc(O)cc1)C(=O)N[C@@H](CCC(=O)O)C(=O)N1CCC[C@H]1C(=O)N[C@@H](Cc1cnc[nH]1)C(=O)N[C@@H](CC(=O)O)C(=O)N[C@@H](Cc1c[nH]c2ccccc12)C(=O)N[C@H](C(=O)N[C@@H](CCCCN)C(=O)N[C@@H](CC(N)=O)C(=O)N[C@H](C(=O)N[C@H](C(=O)N[C@@H](CC(=O)O)C(=O)N[C@@H](CCCCN)C(=O)N[C@H](C(=O)N[C@@H](CC(=O)O)C(=O)N[C@@H](CCC(N)=O)C(=O)N[C@H](C(=O)N[C@H](C(=O)N[C@@H](Cc1cnc[nH]1)C(=O)N[C@@H](CC(=O)O)C(=O)N[C@@H](Cc1ccccc1)C(=O)N[C@H](C(=O)N[C@@H](CC(=O)O)C(=O)N[C@@H](CCCCN)C(=O)O)C(C)C)[C@@H](C)CC)[C@@H](C)CC)[C@@H](C)CC)[C@@H](C)O)[C@@H](C)CC)[C@@H](C)O
- inhibition [11]: 99%

SMILES: CC[C@H](C)[C@H](N)C(=O)N[C@@H](CCC(=O)O)C(=O)N1CCC[C@H]1C(=O)N[C@@H](Cc1cnc[nH]1)C(=O)N[C@@H](CC(=O)O)C(=O)N[C@@H](Cc1c[nH]c2ccccc12)C(=O)N[C@H](C(=O)N[C@@H](CCCCN)C(=O)N[C@@H](CC(N)=O)C(=O)N[C@H](C(=O)N[C@H](C(=O)N[C@@H](CC(=O)O)C(=O)N[C@@H](CCCCN)C(=O)N[C@H](C(=O)N[C@@H](CC(=O)O)C(=O)N[C@@H](CCC(N)=O)C(=O)N[C@H](C(=O)N[C@H](C(=O)N[C@@H](Cc1cnc[nH]1)C(=O)N[C@@H](CC(=O)O)C(=O)N[C@@H](Cc1ccccc1)C(=O)N[C@H](C(=O)N[C@@H](CC(=O)O)C(=O)N[C@@H](CCCCN)C(=O)NCC(=O)N[C@@H](CO)C(=O)NCC(=O)N[C@@H](CCCCN)C(=O)N[C@@H](CCCCN)C(=O)N[C@@H](CCCCN)C(=O)N[C@@H](CCCCN)C(=O)N[C@@H](CSCC(=O)O[C@H]1CC[C@@]2(C)C(=CC[C@H]3[C@@H]4CC[C@H]([C@H](C)CCCC(C)C)[C@@]4(C)CC[C@@H]32)C1)C(=O)O)C(C)C)[C@@H](C)CC)[C@@H](C)CC)[C@@H](C)CC)[C@H](C)O)[C@@H](C)CC)[C@@H](C)O
- inhibition [1]: Active
- Activity (Vero [12]): 20%
- inhibition (Vero [3]): > 99%
- inhibition (Vero [4]): 90%
- Ratio [5]: 1000
